Results as given in paper PMC9082424 (RSC Advances, 2018).

Experiments:
α-glucosidase [1] = target: T1, α-glucosidase (Saccharomyces cerevisiae, UniProt P53341); assay: α-Glucosidase inhibitory assay in vitro; assay type: biochemical; conditions: for α-Glucosidase inhibitory activity (in words): up to the highest tested concentration
α-glucosidase [2] = target: T1, α-glucosidase; assay: Steady-state kinetic analysis of α-glucosidase inhibition; assay type: biochemical
Procedure, shortened: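 Yeast α-glucosidase (final 0.025 U mL−1, in 75 mM phosphate buffer pH 7.4) premixed with test compound at several concentrations for 10 min at 37 °C. 4-NPGP (50–200 μM) added to start the reaction. 4-Nitrophenol followed at 405 nm every 30 s for 10 min, with initial velocity taken as ΔA per min. Analysed by Lineweaver–Burk plots. Ki came from secondary plots of slopes, and Ki′ from secondary plots of apparent 1/Vmax, against inhibitor concentration. Three independent experiments.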

T1 sequence (P53341 whole entry): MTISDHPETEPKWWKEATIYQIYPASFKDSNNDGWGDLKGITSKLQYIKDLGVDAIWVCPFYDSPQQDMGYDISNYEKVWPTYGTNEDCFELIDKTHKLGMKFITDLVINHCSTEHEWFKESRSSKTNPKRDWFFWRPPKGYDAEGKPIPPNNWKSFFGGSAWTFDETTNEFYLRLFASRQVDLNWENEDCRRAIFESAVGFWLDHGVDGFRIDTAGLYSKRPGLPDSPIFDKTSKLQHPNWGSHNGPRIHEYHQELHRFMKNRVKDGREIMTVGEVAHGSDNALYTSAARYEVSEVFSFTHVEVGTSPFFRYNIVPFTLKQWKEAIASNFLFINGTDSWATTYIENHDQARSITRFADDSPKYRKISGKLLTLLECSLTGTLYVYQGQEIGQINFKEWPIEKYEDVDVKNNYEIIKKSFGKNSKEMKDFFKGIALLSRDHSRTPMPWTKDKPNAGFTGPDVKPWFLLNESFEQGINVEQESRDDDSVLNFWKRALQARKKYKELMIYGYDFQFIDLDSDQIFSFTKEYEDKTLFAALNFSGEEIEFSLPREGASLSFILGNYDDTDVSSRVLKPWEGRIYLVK

With CC(C)C1=Cc2ccc3c(c2C(=O)C1=O)CCCC3(C)C [MT, miltirone] the IC50 (α-glucosidase [1]) was > 100 µM.

In the case of O=C(/C=C/c1ccc(O)c(O)c1)O[C@H](Cc1ccc(O)c(O)c1)C(=O)O [RA, rosmarinic acid], the IC50 (α-glucosidase [1]) is reported as > 200 µM.

In the case of Cc1coc2c1C(=O)C(=O)c1c-2ccc2c1CCCC2(C)C [TS-IIA, tanshinone IIA], the IC50 (α-glucosidase [1]) is reported as > 100 µM.

With Cc1coc2c1C(=O)C(=O)c1c-2ccc2c1CCCC2(C)CO (stereo not shown) [TS-IIB, tanshinone IIB] the IC50 (α-glucosidase [1]) was > 100 µM and the “α-Glucosidase inhibitory activity (in words)” value (α-glucosidase [1]) was “weak inhibitory activity”.

With O=C(O)/C=C/c1ccc(O)c(O)c1 [CA, caffeic acid] the IC50 (α-glucosidase [1]) was > 100 µM.

C[C@H]1COC2=C1C(=O)C(=O)c1c2ccc2c1CCCC2(C)C [CTS, cryptotanshinone] was tested, and the IC50 (α-glucosidase [1]) was > 100 µM.

For O=C(/C=C/c1ccc(O)c2c1[C@H](C(=O)O)[C@@H](c1ccc(O)c(O)c1)O2)O[C@H](Cc1ccc(O)c(O)c1)C(=O)O [LA, lithospermic acid], the IC50 (α-glucosidase [1]) was > 100 µM and the “α-Glucosidase inhibitory activity (in words)” value (α-glucosidase [1]) was “weak inhibitory effect”.

In the case of C[C@H]1[C@H](C)CC[C@]2(C(=O)O)CC[C@]3(C)C(=CC[C@@H]4[C@@]5(C)CC[C@H](O)C(C)(C)[C@@H]5CC[C@]43C)[C@H]12 [UA, ursolic acid], the “α-Glucosidase inhibitory activity (in words)” value (α-glucosidase [1]) is reported as “weak inhibitory activity”.

O=C(/C=C/c1ccc(O)c(O)c1/C=C/c1ccc(O)c(O)c1)O[C@H](Cc1ccc(O)c(O)c1)C(=O)O [SAA, salvianolic acid A] was tested, and the IC50 (α-glucosidase [1]) was 19.3 ± 0.89 µM, the Ki (α-glucosidase [2]) was 21.2 µM and the Inhibition mode (α-glucosidase [2]; with respect to substrate 4-NPGP (50–200 μM)) was “competitive inhibition”.
